ChEMBL document CHEMBL3616436, “Synthesis, cytotoxicity and antimicrobial activity of thiourea derivatives incorporating 3-(trifluoromethyl)phenyl moiety” (Eur J Med Chem, 2015)
Values after ≈ are worked out from the molar mass of the structure shown. Active and inactive are the calls of the source. The rule behind the calls is not given here.

Assays:
[1] = Cytotoxicity against human MT4 cells; assay type: cell-based
[2] = system: Vesicular stomatitis virus; assay: Antiviral activity against Vesicular stomatitis virus ATCC VR 1540 infected in African green monkey Vero 76 cells assessed as reduction of virus-plaque formation after 2 days by crystal violet staining; assay type: functional, organism-based; settings: ATCC VR 1540, Vero, 48 h
[3] = system: Human immunodeficiency virus 1; assay: Antiviral activity against HIV1 3B infected in human MT4 cells assessed as protection against virus-induced cytopathogenicity by MTT assay; assay type: functional, organism-based; settings: Human immunodeficiency virus 1, 3B
[4] = Cytotoxicity against bovine MDBK cells assessed as cell viability after 48 to 96 hrs by MTT assay; assay type: cell-based, Bos taurus; settings: cattle
[5] = Antiviral activity against Bovine viral diarrhea virus 1-NADL ATCC VR-534 infected in MDBK cells assessed as protection against virus-induced cytopathogenicity after 3 to 4 days by MTT assay; assay type: functional, cell-based; settings: Bovine viral diarrhea virus isolates and strains, ATCC VR-534, MDBK
How it was run: (§1)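 Cells seeded in 96-well plates (BHK 5x10^4, MDBK 3x10^4 cells/well), grown overnight to confluence, infected at m.o.i. 0.01 (BHK for Reo-1, MDBK for BVDV); serial compound dilutions in maintenance medium with 0.5% inactivated FBS added after 1 h; viability by MTT after 3–4 days at 37°C; EC50 for 50% protection by linear regression.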

[6] = Cytotoxicity against BHK cells assessed as cell viability after 48 to 96 hrs by MTT assay; assay type: cell-based, Mesocricetus auratus; settings: hamster
[7] = system: Yellow fever virus; assay: Antiviral activity against Yellow fever virus 17D infected in BHK cells assessed as protection against virus-induced cytopathogenicity after 3 to 4 days by MTT assay; assay type: functional, cell-based
[8] = system: Mammalian orthoreovirus 1; assay: Antiviral activity against Reovirus type-1 ATCC VR-214 infected in BHK cells assessed as protection against virus-induced cytopathogenicity after 3 to 4 days by MTT assay; assay type: functional, cell-based; settings: Mammalian orthoreovirus 1, ATCC VR-214, BHK; how it was run: as §1
[9] = Cytotoxicity against African green monkey Vero 76 cells assessed as cell viability after 48 to 96 hrs by crystal violet staining; assay type: cell-based; settings: chlorocebus sabaeus
[10] = system: Coxsackievirus B5; assay: Antiviral activity against Human coxsackievirus B5 ATCC VR-29 infected in African green monkey Vero 76 cells assessed as reduction of virus-plaque formation after 3 days by crystal violet staining; assay type: functional, organism-based; settings: Enterovirus B, ATCC VR-29, Vero, 72 h
How it was run: (§2)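 Plaque reduction: Vero-76 at 2x10^5 cells/well grown to confluent monolayers, infected 2 h at 50–100 PFU/well; after removing unadsorbed virus, overlay of D-MEM, 1% inactivated FBS, 0.75% methylcellulose with or without serial compound dilutions; 3 days at 37°C, fixed and stained with crystal violet in 50% ethanol, plaques counted; EC50 by linear regression.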

[11] = system: Poliovirus 1; assay: Antiviral activity against Poliovirus type 1 ATCC VR-1562 infected in African green monkey Vero 76 cells assessed as reduction of virus-plaque formation after 2 days by crystal violet staining; assay type: functional, organism-based; settings: Enterovirus C, ATCC VR-1562, Vero, 48 h
[12] = system: Vaccinia virus; assay: Antiviral activity against Human Vaccinia virus ATCC VR-1549 infected in African green monkey Vero 76 cells assessed as reduction of virus-plaque formation after 3 days by crystal violet staining; assay type: functional, organism-based; settings: Orthopoxvirus vaccinia, ATCC VR-1549, Vero, 72 h
[13] = system: Human alphaherpesvirus 1; assay: Antiviral activity against Human herpesvirus 1 KOS ATCC VR-1493 infected in African green monkey Vero 76 cells assessed as reduction of virus-plaque formation after 3 days by crystal violet staining; assay type: functional, organism-based; settings: Human alphaherpesvirus 1, KOS ATCC VR1493, Vero, 72 h; how it was run: as §2
[14] = system: Escherichia coli; assay: Antimicrobial activity against Escherichia coli ATCC 10538 after 18 hrs by twofold serial microdilution method; assay type: functional, organism-based
[15] = system: Escherichia coli; assay: Antimicrobial activity against Escherichia coli ATCC 25922 after 18 hrs by twofold serial microdilution method; assay type: functional, organism-based
[16] = system: Escherichia coli; assay: Antimicrobial activity against Escherichia coli NCTC 8196 after 18 hrs by twofold serial microdilution method; assay type: functional, organism-based
[17] = system: Pseudomonas aeruginosa; assay: Antimicrobial activity against Pseudomonas aeruginosa ATCC 15442 after 18 hrs by twofold serial microdilution method; assay type: functional, organism-based
[18] = system: Pseudomonas aeruginosa; assay: Antimicrobial activity against Pseudomonas aeruginosa NCTC 6749 after 18 hrs by twofold serial microdilution method; assay type: functional, organism-based
[19] = system: Pseudomonas aeruginosa; assay: Antimicrobial activity against Pseudomonas aeruginosa ATCC 27863 after 18 hrs by twofold serial microdilution method; assay type: functional, organism-based
[20] = system: Bordetella bronchiseptica; assay: Antimicrobial activity against Bordetella bronchiseptica ATCC 4617 after 18 hrs by twofold serial microdilution method; assay type: functional, organism-based
[21] = system: Candida albicans; assay: Antimicrobial activity against Candida albicans ATCC 10231 after 24 hrs by twofold serial microdilution method; assay type: functional, organism-based
[22] = system: Candida albicans; assay: Antimicrobial activity against Candida albicans ATCC 90028 after 24 hrs by twofold serial microdilution method; assay type: functional, organism-based
[23] = system: Candida parapsilosis; assay: Antimicrobial activity against Candida parapsilosis ATCC 22019 after 24 hrs by twofold serial microdilution method; assay type: functional, organism-based
[24] = system: Mycobacterium tuberculosis; assay: Antimycobacterial activity against Mycobacterium tuberculosis H37Rv ATCC 25618; assay type: functional
How it was run: (§3)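 Classical test-tube successive-dilution method in Youmans' modification of Proskauer and Beck liquid medium with 10% bovine serum. Inoculum came from 14-day cultures. DMSO stock was 10 mg/mL, diluted geometrically in medium. Tubes were incubated at 37 °C. Concentrations tested were 3.1, 6.2, 12.5, 25, 50 and 100 µg/ml. MIC is the minimum concentration inhibiting growth relative to compound-free tubes.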

[25] = system: Mycobacterium tuberculosis; assay: Antimycobacterial activity against drug-sensitive Mycobacterium tuberculosis Spec. 192; assay type: functional; how it was run: as §3

Row | SMILES | CC50 [1] [µM] | EC50 [2] [µM] | EC50 [3] [µM] | CC50 [4] [µM] | EC50 [5] [µM] | CC50 [6] [µM] | EC50 [7] [µM] | EC50 [8] [µM] | CC50 [9] [µM] | EC50 [10] [µM] | EC50 [11] [µM] | EC50 [12] [µM] | EC50 [13] [µM] | Activity [14] | Activity [15] | Activity [16] | Activity [17] | Activity [18] | Activity [19] | Activity [20] | further results
1 | FC(F)(F)c1cccc(NC(=S)NC2CCCCC2)c1 | 45 | > 60 | > 45 | 48 | > 48 | 14 | > 14 | > 14 | 60 | > 60 | > 60 | > 60 | > 60 | inactive | inactive | inactive | inactive | inactive | inactive | inactive | Activity [21]: inactive; Activity [22]: inactive; Activity [23]: inactive; MIC [24]: > 100 µg/mL; MIC [25]: > 100 µg/mL
2 | CCCCc1ccc(NC(=S)Nc2cccc(C(F)(F)F)c2)c(C)c1 | 43 | > 18 | > 43 | 10 | > 10 | 9 | > 9 | > 9 | 18 | > 18 | > 18 | > 18 | > 18 | inactive | inactive | inactive | inactive | inactive | inactive | inactive | Activity [21]: inactive; Activity [22]: inactive; Activity [23]: inactive; MIC [24]: 50 µg/mL (≈ 136 µM); MIC [25]: 100 µg/mL (≈ 273 µM)
3 | Cc1ccc(NC(=S)Nc2cccc(C(F)(F)F)c2)cc1Cl | 20 | > 20 | > 20 | 10 | > 10 | 10 | > 10 | > 10 | 20 | > 20 | > 20 | > 20 | > 20 | inactive | inactive | inactive | inactive | inactive | inactive | inactive | Activity [21]: inactive; Activity [22]: inactive; Activity [23]: inactive; MIC [24]: > 100 µg/mL; MIC [25]: > 100 µg/mL
